For two molecules, CC50, inhibition and selectivity ratio results are on record in ChEMBL document CHEMBL4411330, “Effects of Systematic Shortening of Noncovalent C8 Side Chain on the Cytotoxicity and NF-κB Inhibitory Capacity of Pyrrolobenzodiazepines (PBDs)” (J Med Chem, 2019).

Calls of active or inactive are those of the source. No cut-off for these calls is given here.

The nature of data set [1]: Cytotoxicity against human primary CLL cells assessed as cell death after 48 hrs by annexin V/propidium iodide-staining based flow cytometry. It is filed as functional. Conditions: read-out: LC50 (the source's name). In short, it runs like this:
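Primary patient CLL cells were isolated by Histopaque density gradient, phenotyped by flow cytometry and used within 24 h. Culture was RPMI with 10% FBS, 1% glutamate and 1% pen/strep, plus IL-4 5 ng/ml added with compound, at 37 °C, 5% CO2. Cells at 1,000,000 cells/ml were treated from 1 nM upward for 48 h, in triplicate. Annexin V-FITC/PI was read by flow cytometry, and LC50 came from sigmoidal dose-response fits.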
On the technique in general: A flow cytometer gives signals particle by particle.

Data set [2] in a line: Cytotoxicity against human B cells assessed as cell death after 48 hrs by annexin V/propidium iodide-staining based flow cytometry. The following applies: read-out: LC50. In short, it runs like this: (§1)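 Normal peripheral blood B or T cells from three donors were isolated by Histopaque density gradient and phenotyped for CD19/CD3/CD38/CD49d. They were used within 24 h in RPMI with 10% FBS, 1% glutamate and 1% pen/strep at 37 °C, 5% CO2. Cells at 1,000,000 cells/ml were exposed from 1 nM upward for 48 h, in triplicate. FITC-Annexin V/PI staining was read by flow cytometry, and LC50 was taken from the dose-response curves.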

Data set [3] can be described thus: Cytotoxicity against human T cells assessed as cell death after 48 hrs by annexin V/propidium iodide-staining based flow cytometry. Conditions: read-out: LC50. In a few lines:
as §1

The target in data set [4] is Transcription factor p65 (Homo sapiens) (UniProt Q04206). The experiment in a line: Inhibition of NF-kappaB in human JJN-3 cells assessed as reduction in p65 DNA binding activity up to 30 nM after 4 hrs by ELISA. The format is cell-based. In general terms: ELISA stands for enzyme-linked immunosorbent assay.
The subject of data set [5] is JJN-3. The experiment in a line: Cytotoxicity against human JJN-3 cells assessed as cell death after 48 hrs by annexin V/propidium iodide-staining based flow cytometry. It is filed as functional. The following applies: JJN-3, 48 h, read-out: LC50 (the source's name). In a few lines: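 JJN-3 cells were grown in DMEM with 20% FBS, 1% pen/strep and 1% pyruvate at 37 °C, 5% CO2. They were seeded at 1,000,000 cells/ml and exposed to compound from 1 nM upward for 48 h, in triplicate. Cell death was measured by Annexin V-FITC/propidium iodide flow cytometry, and LC50 was derived from sigmoidal dose-response curves.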

Data set [6] deals with T1, Transcription factor RelB (Homo sapiens) (UniProt Q01201).
T1 sequence (whole entry): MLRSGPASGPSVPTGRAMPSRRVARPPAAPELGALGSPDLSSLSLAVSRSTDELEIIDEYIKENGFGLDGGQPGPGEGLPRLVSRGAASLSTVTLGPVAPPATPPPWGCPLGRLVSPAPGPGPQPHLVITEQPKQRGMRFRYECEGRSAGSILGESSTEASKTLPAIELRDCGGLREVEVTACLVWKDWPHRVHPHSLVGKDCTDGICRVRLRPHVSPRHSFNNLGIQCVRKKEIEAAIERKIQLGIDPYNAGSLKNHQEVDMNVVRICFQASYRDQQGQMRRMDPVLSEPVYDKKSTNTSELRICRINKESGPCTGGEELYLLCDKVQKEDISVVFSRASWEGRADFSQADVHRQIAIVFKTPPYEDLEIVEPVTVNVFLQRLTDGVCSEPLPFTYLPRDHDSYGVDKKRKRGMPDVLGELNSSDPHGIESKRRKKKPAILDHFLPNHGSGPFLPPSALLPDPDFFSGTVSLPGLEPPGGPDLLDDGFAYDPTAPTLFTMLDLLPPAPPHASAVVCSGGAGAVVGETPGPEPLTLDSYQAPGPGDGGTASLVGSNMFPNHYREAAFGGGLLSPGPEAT
The data set can be described thus: Inhibition of NF-kappaB in human JJN-3 cells assessed as reduction in RelB DNA binding activity up to 30 nM after 4 hrs by ELISA. It is filed as cell-based.

For data set [7], the target named is T2, Nuclear factor NF-kappa-B p100 subunit (Homo sapiens) (UniProt Q00653).
T2 sequence (whole entry): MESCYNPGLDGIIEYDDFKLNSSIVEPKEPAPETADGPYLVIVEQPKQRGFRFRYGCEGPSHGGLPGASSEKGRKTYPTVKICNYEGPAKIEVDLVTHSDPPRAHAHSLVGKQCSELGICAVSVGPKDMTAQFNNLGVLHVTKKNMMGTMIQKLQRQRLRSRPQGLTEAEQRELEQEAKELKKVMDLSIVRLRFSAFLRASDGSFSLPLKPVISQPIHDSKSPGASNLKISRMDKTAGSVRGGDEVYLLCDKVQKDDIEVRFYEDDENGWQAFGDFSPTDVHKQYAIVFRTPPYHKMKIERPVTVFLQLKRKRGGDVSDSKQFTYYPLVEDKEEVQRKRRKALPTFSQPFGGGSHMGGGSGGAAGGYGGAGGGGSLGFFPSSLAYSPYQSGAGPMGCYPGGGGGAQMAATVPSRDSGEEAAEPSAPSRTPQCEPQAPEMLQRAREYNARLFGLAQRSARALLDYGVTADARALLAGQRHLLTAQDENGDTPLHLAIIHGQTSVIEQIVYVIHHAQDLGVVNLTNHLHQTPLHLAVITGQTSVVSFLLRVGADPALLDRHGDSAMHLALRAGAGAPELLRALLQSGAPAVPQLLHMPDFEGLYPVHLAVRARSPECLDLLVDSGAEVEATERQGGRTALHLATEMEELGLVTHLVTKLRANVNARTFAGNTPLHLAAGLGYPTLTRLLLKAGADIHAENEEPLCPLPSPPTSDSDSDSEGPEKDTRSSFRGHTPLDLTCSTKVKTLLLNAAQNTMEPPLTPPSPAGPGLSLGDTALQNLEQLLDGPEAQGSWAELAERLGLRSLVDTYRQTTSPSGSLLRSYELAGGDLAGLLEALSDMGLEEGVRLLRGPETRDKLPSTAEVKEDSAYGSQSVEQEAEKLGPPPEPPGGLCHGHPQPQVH
The experiment in a line: Inhibition of NF-kappaB in human JJN-3 cells assessed as reduction in p52 DNA binding activity up to 30 nM after 4 hrs by ELISA. The format is cell-based.

Data set [8] is described as follows: Therapeutic index, ratio of LC50 for human B cells to LC50 for human primary CLL cells. The format is toxicity. The following applies: B cells versus primary CLL cells, read-out: TI.
Data set [9] has as its target T3, Nuclear factor NF-kappa-B p105 subunit (Homo sapiens) (UniProt P19838).
T3 sequence (whole entry): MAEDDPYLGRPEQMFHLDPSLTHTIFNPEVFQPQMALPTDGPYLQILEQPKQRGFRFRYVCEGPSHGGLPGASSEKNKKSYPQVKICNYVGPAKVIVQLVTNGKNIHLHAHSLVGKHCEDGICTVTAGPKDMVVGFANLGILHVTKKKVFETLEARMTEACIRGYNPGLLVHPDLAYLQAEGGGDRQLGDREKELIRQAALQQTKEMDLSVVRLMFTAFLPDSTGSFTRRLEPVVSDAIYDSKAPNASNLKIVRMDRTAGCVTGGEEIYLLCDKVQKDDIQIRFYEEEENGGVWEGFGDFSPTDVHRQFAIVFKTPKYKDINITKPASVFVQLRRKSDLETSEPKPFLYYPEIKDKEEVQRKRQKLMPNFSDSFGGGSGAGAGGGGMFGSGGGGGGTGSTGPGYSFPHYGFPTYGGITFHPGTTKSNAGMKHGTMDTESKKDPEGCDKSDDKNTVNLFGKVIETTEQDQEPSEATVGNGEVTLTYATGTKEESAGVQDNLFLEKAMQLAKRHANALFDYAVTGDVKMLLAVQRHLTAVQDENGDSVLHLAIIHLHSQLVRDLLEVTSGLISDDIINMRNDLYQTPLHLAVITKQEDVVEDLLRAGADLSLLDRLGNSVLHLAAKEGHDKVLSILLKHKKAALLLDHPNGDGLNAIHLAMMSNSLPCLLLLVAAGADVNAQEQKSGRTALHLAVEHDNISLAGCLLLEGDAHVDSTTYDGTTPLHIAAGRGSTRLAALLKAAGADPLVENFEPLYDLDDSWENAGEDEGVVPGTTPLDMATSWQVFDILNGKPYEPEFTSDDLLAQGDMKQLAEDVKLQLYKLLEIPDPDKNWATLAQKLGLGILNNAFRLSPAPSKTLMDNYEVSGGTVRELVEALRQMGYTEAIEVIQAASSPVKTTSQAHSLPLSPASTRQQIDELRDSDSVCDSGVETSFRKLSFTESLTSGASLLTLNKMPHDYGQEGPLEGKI
The experiment in a line: Inhibition of NF-kappaB in human JJN-3 cells assessed as reduction in p50 DNA binding activity up to 30 nM after 4 hrs by ELISA. The format is cell-based.

Data set [10] can be described thus: Therapeutic index, ratio of LC50 for human T cells to LC50 for human primary CLL cells. It is filed as toxicity. The following applies: T cells versus primary CLL cells, read-out: TI.

Transcription factor p65 (Homo sapiens), sequence (Q04206 whole entry): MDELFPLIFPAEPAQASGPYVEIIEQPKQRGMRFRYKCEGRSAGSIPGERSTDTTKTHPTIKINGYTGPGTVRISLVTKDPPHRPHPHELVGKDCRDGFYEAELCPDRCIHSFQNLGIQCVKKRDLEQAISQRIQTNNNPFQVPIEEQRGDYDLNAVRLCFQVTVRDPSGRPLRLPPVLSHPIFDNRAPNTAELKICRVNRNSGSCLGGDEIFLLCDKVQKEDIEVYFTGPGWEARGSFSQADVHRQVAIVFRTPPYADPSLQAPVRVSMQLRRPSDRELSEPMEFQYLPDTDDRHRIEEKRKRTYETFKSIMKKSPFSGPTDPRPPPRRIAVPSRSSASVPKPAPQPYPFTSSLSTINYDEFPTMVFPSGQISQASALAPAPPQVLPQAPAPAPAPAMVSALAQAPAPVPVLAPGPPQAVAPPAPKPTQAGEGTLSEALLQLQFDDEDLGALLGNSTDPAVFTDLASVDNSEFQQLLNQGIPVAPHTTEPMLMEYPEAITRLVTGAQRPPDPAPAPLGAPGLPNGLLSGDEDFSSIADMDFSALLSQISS

Turning to `CCOc1ccc(NC(=O)CCCOc2cc3c(cc2OC)C(=O)N2CCC[C@H]2C=N3)cc1`, the CC50 in data set [1] was determined as 0.0058 µM; in [5], 0.0156 µM. In addition, the CC50 at 48 h in data set [2] was 0.75 µM; in data set [3], 3 µM. Moreover, the inhibition result in data set [4], in data set [6] and in data set [7] was “inactive” each time. The figures for the selectivity ratio in data set [8] and in data set [10] were 129 and 517, respectively. Besides, the inhibition entry in data set [9] was “Active”.
For `COC(=O)c1cc(NC(=O)c2cc3cc(NC(=O)CCCOc4cc5c(cc4OC)C(=O)N4CCC[C@H]4C=N5)ccc3o2)cn1C`, the figures for the CC50 in data set [1] and in data set [5] were 0.0075 µM and 0.03 µM, respectively. Also, the CC50 at 48 h in data set [2] amounted to 0.93 µM; in data set [3], 1.7 µM. Further, the inhibition entry in data set [6] was “Active”. Besides, the inhibition result in data set [7] and in data set [9] was “inactive” each time. Also, the results for the selectivity ratio in [8] and in [10] were 124 and 227, respectively.
